Where “and” joins values, the source holds several entries; their conditions need not be identical. Equal values may be shown once.
Columns and labels:
Type in all cases: in vivo, Japanese patients
[1] = Parsaclisib exposure and patient disposition
In short: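 Safety population: all enrolled patients given ≥1 dose. Regimen was 10 or 20 mg QD for 8 weeks, then QW, until progression, death, unacceptable toxicity or consent withdrawal. AEs were graded by NCI CTCAE v4.03. Treatment duration (d) = last dose − first dose + 1. QW-period duration (wk) = ceiling[(last dose − first QW dose + 1)/7]. Interruptions and reductions were tallied by dosing period.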

[2] = Treatment-emergent adverse events
[3] = Urine pharmacokinetics of parsaclisib, cycle 1 day 15
[4] = Any TEAE, QD dosing period (n = 17)
[5] = Any TEAE, QW dosing period (n = 12)
[6] = Grade ≥3 TEAE, QD dosing period (n = 17)
[7] = Grade ≥3 TEAE, QW dosing period (n = 12)

CCOc1c([C@H](C)n2nc(C)c3c(N)ncnc32)cc(Cl)c(F)c1[C@@H]1CNC(=O)C1 [parsaclisib]
Patients with dose interruption ([1]; 10 mg QD + 10 mg QW (n = 3)): 2 (66.7) n (%)
Patients with dose reduction ([1]; 10 mg QD + 10 mg QW (n = 3)): 1 (33.3) n (%)
Patients with dose interruption ([1]; 20 mg QD + 20 mg QW (n = 14)): 8 (57.1) n (%)
Patients with dose reduction ([1]; 20 mg QD + 20 mg QW (n = 14)): 4 (28.6) n (%)
patients who discontinued treatment due to AEs / TEAEs ([1]; 2 of 17 patients (varicella zoster infection, pyrexia)): 11.8%
patients requiring a dose reduction ([1]; 5 of 17 patients): 29.4%
patients remaining on study treatment at data cut‐off ([1]; 6 of 17 patients): 35.3%
patients requiring a dose interruption during the treatment period ([1]; 10 of 17 patients): 58.8%
Patients with dose interruption ([1]; Total (N = 17)): 10 (58.8) n (%)
Patients with dose reduction ([1]; Total (N = 17)): 5 (29.4) n (%)
Serious TEAE of pyrexia ([2]; 2 patients): 11.8%
rash (AESI), severity ([2]; 3 patients): 2 patients with grade 1 and 1 patient with grade 2
nausea (TEAE) ([2]; 4 of 17 patients, total): 23.5%
pyrexia (TEAE) ([2]; 4 of 17 patients, total): 23.5%
Serious TEAEs ([2]; 5 patients): 29.4%
TEAEs leading to dose reduction ([2]; 5 patients): 29.4%
decreased neutrophil count leading to dose interruption ([2]; 5 patients): 29.4%
constipation (TEAE) ([2]; 6 of 17 patients, total): 35.3%
Adverse events of special interest ([2]; 7 patients): 41.2%
TEAEs of grade 3 or higher ([2]; 11 patients): 64.7%
Constipation [2, 4]: 4 (23.5) n (%)
Cough [2, 4]: 2 (11.8) n (%)
Cystitis [2, 4]: 1 (5.9) n (%)
Diarrhea [2, 4]: 0 (0.0) n (%)
Drug eruption [2, 4]: 3 (17.6) n (%)
Dry eye [2, 4]: 0 (0.0) n (%)
Dry skin [2, 4]: 2 (11.8) n (%)
Fall [2, 4]: 2 (11.8) n (%)
Gastritis [2, 4]: 2 (11.8) n (%)
Headache [2, 4]: 2 (11.8) n (%)
Hyperkalemia [2, 4]: 0 (0.0) n (%)
Hypoalbuminemia [2, 4]: 2 (11.8) n (%)
Insomnia [2, 4]: 0 (0.0) n (%)
Myalgia [2, 4]: 1 (5.9) n (%)
Nasopharyngitis [2, 4]: 0 (0.0) n (%)
Nausea [2, 4]: 2 (11.8) n (%)
Pyrexia [2, 4]: 3 (17.6) n (%)
Rash [2, 4]: 1 (5.9) n (%)
Stomatitis [2, 4]: 2 (11.8) n (%)
Upper respiratory tract infection [2, 4]: 2 (11.8) n (%)
Constipation [2, 5]: 2 (16.7) n (%)
Cough [2, 5]: 0 (0.0) n (%)
Cystitis [2, 5]: 1 (8.3) n (%)
Diarrhea [2, 5]: 3 (25.0) n (%)
Drug eruption [2, 5]: 0 (0.0) n (%)
Dry eye [2, 5]: 2 (16.7) n (%)
Dry skin [2, 5]: 0 (0.0) n (%)
Fall [2, 5]: 0 (0.0) n (%)
Gastritis [2, 5]: 0 (0.0) n (%)
Headache [2, 5]: 1 (8.3) n (%)
Hyperkalemia [2, 5]: 2 (16.7) n (%)
Hypoalbuminemia [2, 5]: 0 (0.0) n (%)
Insomnia [2, 5]: 3 (25.0) n (%)
Myalgia [2, 5]: 1 (8.3) n (%)
Nasopharyngitis [2, 5]: 3 (25.0) n (%)
Nausea [2, 5]: 3 (25.0) n (%)
Pyrexia [2, 5]: 1 (8.3) n (%)
Rash [2, 5]: 2 (16.7) n (%)
Stomatitis [2, 5]: 0 (0.0) n (%)
Upper respiratory tract infection [2, 5]: 0 (0.0) n (%)
Constipation ([2]; Any TEAE, Total (N = 17)): 6 (35.3) n (%)
Cough ([2]; Any TEAE, Total (N = 17)): 2 (11.8) n (%)
Cystitis ([2]; Any TEAE, Total (N = 17)): 2 (11.8) n (%)
Diarrhea ([2]; Any TEAE, Total (N = 17)): 3 (17.6) n (%)
Drug eruption ([2]; Any TEAE, Total (N = 17)): 3 (17.6) n (%)
Dry eye ([2]; Any TEAE, Total (N = 17)): 2 (11.8) n (%)
Dry skin ([2]; Any TEAE, Total (N = 17)): 2 (11.8) n (%)
Fall ([2]; Any TEAE, Total (N = 17)): 2 (11.8) n (%)
Gastritis ([2]; Any TEAE, Total (N = 17)): 2 (11.8) n (%)
Headache ([2]; Any TEAE, Total (N = 17)): 3 (17.6) n (%)
Hyperkalemia ([2]; Any TEAE, Total (N = 17)): 2 (11.8) n (%)
Hypoalbuminemia ([2]; Any TEAE, Total (N = 17)): 2 (11.8) n (%)
Insomnia ([2]; Any TEAE, Total (N = 17)): 3 (17.6) n (%)
Myalgia ([2]; Any TEAE, Total (N = 17)): 2 (11.8) n (%)
Nasopharyngitis ([2]; Any TEAE, Total (N = 17)): 3 (17.6) n (%)
Nausea ([2]; Any TEAE, Total (N = 17)): 4 (23.5) n (%)
Pyrexia ([2]; Any TEAE, Total (N = 17)): 4 (23.5) n (%)
Rash ([2]; Any TEAE, Total (N = 17)): 3 (17.6) n (%)
Stomatitis ([2]; Any TEAE, Total (N = 17)): 2 (11.8) n (%)
Upper respiratory tract infection ([2]; Any TEAE, Total (N = 17)): 2 (11.8) n (%)
Constipation [2, 6]: 0 (0.0) n (%)
Cough [2, 6]: 0 (0.0) n (%)
Cystitis [2, 6]: 0 (0.0) n (%)
Diarrhea [2, 6]: 0 (0.0) n (%)
Drug eruption [2, 6]: 0 (0.0) n (%)
Dry eye [2, 6]: 0 (0.0) n (%)
Dry skin [2, 6]: 0 (0.0) n (%)
Fall [2, 6]: 0 (0.0) n (%)
Gastritis [2, 6]: 0 (0.0) n (%)
Headache [2, 6]: 0 (0.0) n (%)
Hyperkalemia [2, 6]: 0 (0.0) n (%)
Hypoalbuminemia [2, 6]: 1 (5.9) n (%)
Insomnia [2, 6]: 0 (0.0) n (%)
Myalgia [2, 6]: 0 (0.0) n (%)
Nasopharyngitis [2, 6]: 0 (0.0) n (%)
Nausea [2, 6]: 0 (0.0) n (%)
Pyrexia [2, 6]: 0 (0.0) n (%)
Rash [2, 6]: 0 (0.0) n (%)
Stomatitis [2, 6]: 0 (0.0) n (%)
Upper respiratory tract infection [2, 6]: 0 (0.0) n (%)
Constipation [2, 7]: 0 (0.0) n (%)
Cough [2, 7]: 0 (0.0) n (%)
Cystitis [2, 7]: 0 (0.0) n (%)
Diarrhea [2, 7]: 0 (0.0) n (%)
Drug eruption [2, 7]: 0 (0.0) n (%)
Dry eye [2, 7]: 0 (0.0) n (%)
Dry skin [2, 7]: 0 (0.0) n (%)
Fall [2, 7]: 0 (0.0) n (%)
Gastritis [2, 7]: 0 (0.0) n (%)
Headache [2, 7]: 0 (0.0) n (%)
Hyperkalemia [2, 7]: 0 (0.0) n (%)
Hypoalbuminemia [2, 7]: 0 (0.0) n (%)
Insomnia [2, 7]: 0 (0.0) n (%)
Myalgia [2, 7]: 0 (0.0) n (%)
Nasopharyngitis [2, 7]: 0 (0.0) n (%)
Nausea [2, 7]: 0 (0.0) n (%)
Pyrexia [2, 7]: 0 (0.0) n (%)
Rash [2, 7]: 0 (0.0) n (%)
Stomatitis [2, 7]: 0 (0.0) n (%)
Upper respiratory tract infection [2, 7]: 0 (0.0) n (%)
Constipation ([2]; Grade ≥3 TEAE, Total (N = 17)): 0 (0.0) n (%)
Cough ([2]; Grade ≥3 TEAE, Total (N = 17)): 0 (0.0) n (%)
Cystitis ([2]; Grade ≥3 TEAE, Total (N = 17)): 0 (0.0) n (%)
Diarrhea ([2]; Grade ≥3 TEAE, Total (N = 17)): 0 (0.0) n (%)
Drug eruption ([2]; Grade ≥3 TEAE, Total (N = 17)): 0 (0.0) n (%)
Dry eye ([2]; Grade ≥3 TEAE, Total (N = 17)): 0 (0.0) n (%)
Dry skin ([2]; Grade ≥3 TEAE, Total (N = 17)): 0 (0.0) n (%)
Fall ([2]; Grade ≥3 TEAE, Total (N = 17)): 0 (0.0) n (%)
Gastritis ([2]; Grade ≥3 TEAE, Total (N = 17)): 0 (0.0) n (%)
Headache ([2]; Grade ≥3 TEAE, Total (N = 17)): 0 (0.0) n (%)
Hyperkalemia ([2]; Grade ≥3 TEAE, Total (N = 17)): 0 (0.0) n (%)
Hypoalbuminemia ([2]; Grade ≥3 TEAE, Total (N = 17)): 1 (5.9) n (%)
Insomnia ([2]; Grade ≥3 TEAE, Total (N = 17)): 0 (0.0) n (%)
Myalgia ([2]; Grade ≥3 TEAE, Total (N = 17)): 0 (0.0) n (%)
Nasopharyngitis ([2]; Grade ≥3 TEAE, Total (N = 17)): 0 (0.0) n (%)
Nausea ([2]; Grade ≥3 TEAE, Total (N = 17)): 0 (0.0) n (%)
Pyrexia ([2]; Grade ≥3 TEAE, Total (N = 17)): 0 (0.0) n (%)
Rash ([2]; Grade ≥3 TEAE, Total (N = 17)): 0 (0.0) n (%)
Stomatitis ([2]; Grade ≥3 TEAE, Total (N = 17)): 0 (0.0) n (%)
Upper respiratory tract infection ([2]; Grade ≥3 TEAE, Total (N = 17)): 0 (0.0) n (%)
patients with at least one TEAE ([2]; N = 17): all patients
neutropenia leading to dose interruption ([2]; additional 2 patients): 11.8%
serious TEAE of pancreatitis ([2]; dose interruption on both occurrences, responded to corticosteroid): One patient experienced a serious TEAE of pancreatitis (grade 2, study days 78 and 145)
TEAEs leading to dose interruption ([2]; during QD dosing): 7 patients
TEAEs leading to dose reduction ([2]; during QD dosing): 2 patients
TEAEs leading to dose interruption ([2]; during QW dosing): 4 patients
TEAEs leading to dose reduction ([2]; during QW dosing): 3 patients
Varicella zoster infection (AESI) ([2]; grade 2 in severity, led to parsaclisib discontinuation): 1 patient
TEAEs leading to parsaclisib dose reduction (terms) ([2]; human, in vivo, oral): febrile neutropenia (1 patient), drug eruption and neutropenia in a single patient during the QD period, pancreatitis and pancreatitis relapsing in a single patient, and diarrhea (1 patient) and exfoliative dermatitis (1 patient) during the QW period
febrile neutropenia (AESI), occurrence and severity ([2]; human, in vivo, oral): Two patients experienced grade 3
exfoliative dermatitis (AESI), occurrence and severity ([2]; human, in vivo, oral, 64 day): One patient experienced grade 1
Nonhematologic grade 3 or higher TEAEs occurring in 1 patient each ([2]; in vivo): bile duct stenosis (secondary to pancreatitis), hypoalbuminemia, and lymphoma progression (metastases to meninges [lymphomatous meningitis])
Other serious TEAEs experienced by 1 patient each ([2]; in vivo): diarrhea, enteritis infection, febrile neutropenia, metastases to meninges, and pancreatitis
TEAEs with a fatal outcome ([2]; in vivo): no TEAEs with a fatal outcome
diarrhea (AESI), longest time to resolution ([2]; individual patients): 14 days and 18 days and 67 days
diarrhea (AESI), time to first onset ([2]; individual patients): 70 days and 108 days and 305 days
febrile neutropenia (AESI), time to onset ([2]; individual patients): 28 days and 63 days
febrile neutropenia (AESI), time to resolution ([2]; individual patients): 10 days and 2 days
rash (AESI), longest time to resolution ([2]; individual patients): 5 days and 8 days and 23 days
rash (AESI), time to onset of first occurrence ([2]; individual patients): 11 days and 50 days and 312 days
Varicella zoster infection (AESI), onset ([2]; one patient): 33 days
Varicella zoster infection (AESI), resolution ([2]; one patient): 21 days
exfoliative dermatitis (AESI), onset ([2]; one patient): 64 days
exfoliative dermatitis (AESI), resolution ([2]; one patient): 36 days
diarrhea (AESI), severity ([2]; three patients, none led to discontinuation): 1 patient with grade 1 and 2 patients with grade 2
Fe,0-8h (unchanged parsaclisib recovered in urine) ([3]; Total, cycle 1 day 15, n 14, mean ± SD (text: mean (range))): 12.1 (5.4–20.4) %
CL renal ([3]; human, urine, oral): 6.67 mL/min
